Legend:
[1] = target: T1, Multidrug resistance-associated protein 1 (Homo sapiens, UniProt P33527); test: Inhibition of MRP1-mediated E2-17betaG transport in human MRP1 expressing HEK293 cells at 7 uM during 5 mins; assay type: ADME, cell-based; settings: hek293, 5 min
How it was run: (§1)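 Inside-out membrane vesicles from HEK293 cells transduced with MRP baculovirus (5 mM butyrate at 24 h, harvested day 3). Reaction: 7.5 µg vesicles in TS buffer pH 7.4 with 4 mM ATP, 10 mM MgCl2 and [3H]E2-17βG, 37°C for 5 min. E2-17βG was 0.16 µM (MRP1), 20 µM (MRP2) or 0.12 µM (MRP4). Uptake was read by rapid filtration and scintillation counting. ATP-dependent uptake was taken as ATP minus AMP values, with drug-free uptake set at 100%. Nominal 10 or 100 µM antagonist; actual concentration measured by LC-MS/MS. Three independent experiments.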

Rattus norvegicus = test: Attenuation of CP55940-induced hypotension in iv dosed rat; assay type: functional
How it was run: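 Male normotensive anaesthetized Wistar rats; antagonist given i.v. at several doses (n=2 per dose) 10 min before CP55,940 0.1 mg/kg i.v. Hypotension develops within 1 min; lowest blood pressure taken as the hypotensive effect. ED50 is the dose inhibiting the CP55,940 hypotensive effect by 50%, calculated from the linear part of the percentage dose-response curve.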

[2] = target: T2, ATP-binding cassette sub-family C member 4 (Homo sapiens, UniProt O15439); test: Inhibition of MRP4-mediated E2-17betaG transport in human MRP4 expressing HEK293 cells at 7 uM during 5 mins; assay type: ADME, cell-based; settings: hek293, 5 min; how it was run: as §1
T2 sequence (O15439 whole entry): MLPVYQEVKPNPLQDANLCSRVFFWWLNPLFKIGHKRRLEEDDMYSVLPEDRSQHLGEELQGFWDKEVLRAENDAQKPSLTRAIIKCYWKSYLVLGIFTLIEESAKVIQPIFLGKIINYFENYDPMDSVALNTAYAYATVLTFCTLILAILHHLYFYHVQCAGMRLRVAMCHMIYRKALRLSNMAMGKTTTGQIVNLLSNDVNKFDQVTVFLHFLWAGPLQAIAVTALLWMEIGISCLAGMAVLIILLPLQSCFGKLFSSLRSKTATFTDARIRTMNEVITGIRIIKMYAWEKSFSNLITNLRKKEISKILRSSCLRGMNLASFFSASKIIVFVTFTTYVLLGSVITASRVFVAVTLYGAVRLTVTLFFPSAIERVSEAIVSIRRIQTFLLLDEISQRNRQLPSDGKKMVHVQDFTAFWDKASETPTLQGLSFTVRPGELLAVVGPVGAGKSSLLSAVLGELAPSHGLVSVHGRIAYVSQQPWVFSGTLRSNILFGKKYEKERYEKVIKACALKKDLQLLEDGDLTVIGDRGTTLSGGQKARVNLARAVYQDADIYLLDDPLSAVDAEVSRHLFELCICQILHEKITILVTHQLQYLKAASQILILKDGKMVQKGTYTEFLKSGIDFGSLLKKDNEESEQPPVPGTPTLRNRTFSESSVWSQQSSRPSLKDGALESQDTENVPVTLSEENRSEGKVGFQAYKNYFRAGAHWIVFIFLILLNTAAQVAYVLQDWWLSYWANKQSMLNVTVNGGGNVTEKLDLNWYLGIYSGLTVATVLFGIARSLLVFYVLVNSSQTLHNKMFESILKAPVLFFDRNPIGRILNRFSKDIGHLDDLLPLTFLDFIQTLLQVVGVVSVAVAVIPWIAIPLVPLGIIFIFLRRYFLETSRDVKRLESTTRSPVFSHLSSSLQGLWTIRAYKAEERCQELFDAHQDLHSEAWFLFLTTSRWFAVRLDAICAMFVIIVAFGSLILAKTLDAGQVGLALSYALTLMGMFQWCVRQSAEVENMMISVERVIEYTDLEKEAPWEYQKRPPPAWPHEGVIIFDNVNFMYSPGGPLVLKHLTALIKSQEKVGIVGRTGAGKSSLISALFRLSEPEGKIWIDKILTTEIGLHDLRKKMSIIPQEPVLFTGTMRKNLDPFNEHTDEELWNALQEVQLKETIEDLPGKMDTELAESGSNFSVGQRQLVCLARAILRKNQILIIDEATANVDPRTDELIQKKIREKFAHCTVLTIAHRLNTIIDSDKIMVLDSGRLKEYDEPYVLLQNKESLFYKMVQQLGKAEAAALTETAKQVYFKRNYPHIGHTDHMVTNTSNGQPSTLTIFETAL

[3] = target: T3, ATP-binding cassette sub-family C member 2 (Homo sapiens, UniProt Q92887); test: Induction of MRP2-mediated E2-17betaG transport in human MRP2 expressing HEK293 cells at 7 uM during 5 mins; assay type: ADME, cell-based; settings: hek293, 5 min; how it was run: as §1
T3 sequence (Q92887 whole entry): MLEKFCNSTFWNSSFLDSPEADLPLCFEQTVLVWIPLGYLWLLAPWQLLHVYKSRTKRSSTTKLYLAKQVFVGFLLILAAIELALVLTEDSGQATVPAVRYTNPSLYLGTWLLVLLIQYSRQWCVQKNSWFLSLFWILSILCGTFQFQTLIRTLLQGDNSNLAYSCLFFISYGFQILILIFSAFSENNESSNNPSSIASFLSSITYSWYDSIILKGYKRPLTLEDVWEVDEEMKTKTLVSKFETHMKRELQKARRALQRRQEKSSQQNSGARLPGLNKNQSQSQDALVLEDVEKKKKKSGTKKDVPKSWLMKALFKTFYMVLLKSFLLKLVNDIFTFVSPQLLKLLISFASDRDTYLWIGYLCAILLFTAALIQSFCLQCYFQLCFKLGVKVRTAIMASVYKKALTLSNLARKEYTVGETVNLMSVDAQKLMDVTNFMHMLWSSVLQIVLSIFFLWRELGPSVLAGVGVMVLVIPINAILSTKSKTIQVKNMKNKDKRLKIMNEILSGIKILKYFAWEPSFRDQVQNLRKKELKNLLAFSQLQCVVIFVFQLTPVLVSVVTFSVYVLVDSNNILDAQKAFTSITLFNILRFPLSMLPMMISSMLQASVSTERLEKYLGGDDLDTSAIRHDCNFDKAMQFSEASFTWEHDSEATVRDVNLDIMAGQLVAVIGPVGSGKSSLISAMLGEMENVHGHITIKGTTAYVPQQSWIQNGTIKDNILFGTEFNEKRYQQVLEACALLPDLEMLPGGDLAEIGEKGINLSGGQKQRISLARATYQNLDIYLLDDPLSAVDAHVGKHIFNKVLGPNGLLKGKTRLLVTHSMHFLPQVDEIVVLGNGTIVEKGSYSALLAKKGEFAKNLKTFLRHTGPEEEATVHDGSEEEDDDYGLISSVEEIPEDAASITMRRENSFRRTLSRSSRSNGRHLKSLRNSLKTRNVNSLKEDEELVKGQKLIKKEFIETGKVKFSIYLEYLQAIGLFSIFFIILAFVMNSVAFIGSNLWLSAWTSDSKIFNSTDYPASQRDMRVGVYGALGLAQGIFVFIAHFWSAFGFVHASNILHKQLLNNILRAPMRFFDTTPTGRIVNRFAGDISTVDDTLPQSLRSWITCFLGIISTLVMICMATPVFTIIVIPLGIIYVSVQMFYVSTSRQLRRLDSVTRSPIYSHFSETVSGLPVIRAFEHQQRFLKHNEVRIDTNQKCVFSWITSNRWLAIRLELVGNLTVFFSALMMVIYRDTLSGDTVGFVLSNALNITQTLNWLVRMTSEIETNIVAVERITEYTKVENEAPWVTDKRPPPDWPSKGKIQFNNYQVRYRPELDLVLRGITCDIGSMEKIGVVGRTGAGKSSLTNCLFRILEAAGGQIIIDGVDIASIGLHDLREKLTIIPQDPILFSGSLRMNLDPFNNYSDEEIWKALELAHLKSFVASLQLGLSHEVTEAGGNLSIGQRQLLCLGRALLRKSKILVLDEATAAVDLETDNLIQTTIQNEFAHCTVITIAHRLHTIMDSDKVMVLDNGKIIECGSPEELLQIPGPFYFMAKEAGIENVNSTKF

[4] = Retention time of the compound by LC-MS/MS method; assay type: physicochemical
How it was run: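 Reaction mix without radiolabel, AMP condition, with 7.5 μg eYFP vesicles. Supernatant after 16,000–20,000g spin diluted in 50% acetonitrile/0.1% TFA. Gradient of 0.1% TFA water/acetonitrile, 50→90% B over 5 min. Electrospray triple quadrupole. Duplicates, at least three experiments.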

[5] = target: T1, Multidrug resistance-associated protein 1; test: (§2) Inhibition of MRP1-mediated E2-17betaG transport in human MRP1 expressing HEK293 cells at 12 uM during 5 mins; assay type: ADME, cell-based; settings: hek293, 5 min, 12 µM
How it was run: (§3)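 Inside-out membrane vesicles from MRP1-baculovirus-transduced HEK293 cells. 7.5 μg vesicles in TS buffer, 4 mM ATP, 10 mM MgCl2, 0.16 μM [3H]E2-17βG, 5 min at 37°C. Stopped on ice, then rapid filtration and scintillation counting. ATP minus AMP uptake taken as net. Nominal 10 or 100 μM antagonist, actual levels by LC-MS/MS. Expressed as % of untreated. Three independent experiments.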

[6] = target: T2, ATP-binding cassette sub-family C member 4; test: (§4) Inhibition of MRP4-mediated E2-17betaG transport in human MRP4 expressing HEK293 cells at 12 uM during 5 mins; assay type: ADME, cell-based; settings: hek293, 5 min, 12 µM
How it was run: (§5)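 MRP4-expressing HEK293 inside-out vesicles (baculovirus transduction). 7.5 μg protein with 4 mM ATP, 10 mM MgCl2 in TS buffer and 0.12 μM [3H]E2-17βG, 5 min at 37°C. Filter-bound radioactivity counted; AMP control subtracted for ATP-dependent uptake. Nominal 10/100 μM antagonist, actual concentrations by LC-MS/MS. Percent of untreated, three independent experiments.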

[7] = target: T3, ATP-binding cassette sub-family C member 2; test: Induction of MRP2-mediated E2-17betaG transport in human MRP2 expressing HEK293 cells at 12 uM during 5 mins; assay type: ADME, cell-based; settings: hek293, 5 min
How it was run: (§6)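 Inside-out membrane vesicles from HEK293 cells transduced with MRP2 baculovirus (sodium butyrate 5 mM added at 24 h, harvested day 3). 7.5 μg vesicles in TS buffer (pH 7.4) with 4 mM ATP, 10 mM MgCl2, 20 μM [3H]E2-17βG, 5 min at 37°C. Rapid filtration and scintillation counting; AMP values subtracted. Nominal 10 and 100 μM antagonist, actual levels measured by LC-MS/MS. Untreated set at 100%. Three independent experiments.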

[8] = target: T3, ATP-binding cassette sub-family C member 2; test: Induction of MRP2-mediated E2-17betaG transport in human MRP2 expressing HEK293 cells at 1 to 3 uM during 5 mins; assay type: ADME, cell-based; settings: hek293, 5 min; how it was run: as §6
[9] = target: T1, Multidrug resistance-associated protein 1; test: Inhibition of MRP1-mediated E2-17betaG transport in human MRP1 expressing HEK293 cells at 1 to 3 uM during 5 mins; assay type: ADME, cell-based; settings: hek293, 5 min; how it was run: as §3
[10] = target: T2, ATP-binding cassette sub-family C member 4; test: Noncompetitive inhibition of MRP4-mediated E2-17betaG transport in human MRP4 expressing HEK293 cells by Dixon plot; assay type: ADME, cell-based
[11] = target: ATP-binding cassette sub-family C member 3 (Homo sapiens, UniProt O15438); test: Inhibition of MRP3-mediated E2-17betaG transport in human MRP3 expressing HEK293 cells in presence of 15 uM E2-17betaG; assay type: ADME, cell-based
ATP-binding cassette sub-family C member 3, sequence (O15438 whole entry): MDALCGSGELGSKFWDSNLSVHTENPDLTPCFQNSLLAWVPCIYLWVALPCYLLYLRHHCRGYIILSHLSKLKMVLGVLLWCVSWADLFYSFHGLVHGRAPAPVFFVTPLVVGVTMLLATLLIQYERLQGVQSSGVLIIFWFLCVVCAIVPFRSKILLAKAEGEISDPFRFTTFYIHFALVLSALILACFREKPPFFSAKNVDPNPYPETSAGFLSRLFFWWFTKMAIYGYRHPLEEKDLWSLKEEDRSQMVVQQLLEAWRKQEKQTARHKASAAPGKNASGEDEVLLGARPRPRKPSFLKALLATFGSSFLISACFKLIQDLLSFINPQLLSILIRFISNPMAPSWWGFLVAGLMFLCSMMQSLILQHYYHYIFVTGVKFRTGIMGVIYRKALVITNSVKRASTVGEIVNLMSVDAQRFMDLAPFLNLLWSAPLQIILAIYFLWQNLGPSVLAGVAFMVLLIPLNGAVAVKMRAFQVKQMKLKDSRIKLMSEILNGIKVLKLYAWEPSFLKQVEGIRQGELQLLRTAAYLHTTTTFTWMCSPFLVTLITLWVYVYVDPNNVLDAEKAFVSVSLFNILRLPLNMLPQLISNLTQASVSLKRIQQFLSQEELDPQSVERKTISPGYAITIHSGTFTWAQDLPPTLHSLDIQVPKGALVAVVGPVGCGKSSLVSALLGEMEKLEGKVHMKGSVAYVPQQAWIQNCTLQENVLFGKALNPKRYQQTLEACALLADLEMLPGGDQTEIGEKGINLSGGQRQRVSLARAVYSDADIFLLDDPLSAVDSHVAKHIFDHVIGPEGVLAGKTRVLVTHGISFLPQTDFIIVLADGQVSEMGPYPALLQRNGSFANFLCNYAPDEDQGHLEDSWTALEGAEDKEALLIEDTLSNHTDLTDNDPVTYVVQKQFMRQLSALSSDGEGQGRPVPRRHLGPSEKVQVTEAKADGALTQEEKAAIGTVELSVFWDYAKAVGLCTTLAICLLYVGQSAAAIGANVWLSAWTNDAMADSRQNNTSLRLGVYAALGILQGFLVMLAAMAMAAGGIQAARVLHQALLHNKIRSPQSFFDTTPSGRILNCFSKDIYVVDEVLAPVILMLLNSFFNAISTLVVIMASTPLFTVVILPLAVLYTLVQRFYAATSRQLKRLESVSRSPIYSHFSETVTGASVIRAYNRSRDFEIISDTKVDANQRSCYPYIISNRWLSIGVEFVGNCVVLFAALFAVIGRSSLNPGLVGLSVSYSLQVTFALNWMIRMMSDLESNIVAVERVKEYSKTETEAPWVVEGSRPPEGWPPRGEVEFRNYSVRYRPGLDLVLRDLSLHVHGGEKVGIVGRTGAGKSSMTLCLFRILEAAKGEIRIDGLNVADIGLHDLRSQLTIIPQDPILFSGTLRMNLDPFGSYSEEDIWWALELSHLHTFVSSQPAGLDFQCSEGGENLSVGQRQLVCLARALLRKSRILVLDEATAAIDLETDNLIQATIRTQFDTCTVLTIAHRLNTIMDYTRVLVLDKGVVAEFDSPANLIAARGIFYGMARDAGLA
How it was run: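 Vesicles from MRP3-transduced HEK293 cells. 7.5 μg in TS buffer with 4 mM ATP and 10 mM MgCl2, substrate [3H]E2-17βG at 15 μM, with antagonists at high concentrations. Incubated at 37°C, filtered and counted. ATP-dependent uptake calculated by AMP subtraction.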

[12] = target: T3, ATP-binding cassette sub-family C member 2; test: Induction of MRP2-mediated E2-17betaG transport in human MRP2 expressing HEK293 cells at 0.7 to 1.3 uM during 5 mins; assay type: ADME, cell-based; settings: hek293, 5 min; how it was run: as §6
[13] = target: T2, ATP-binding cassette sub-family C member 4; test: Inhibition of MRP4-mediated E2-17betaG transport in human MRP4 expressing HEK293 cells at 1 to 3 uM during 5 mins; assay type: ADME, cell-based; settings: hek293, 5 min; how it was run: as §5
[14] = target: T2, ATP-binding cassette sub-family C member 4; test: Inhibition of MRP4-mediated E2-17betaG transport in human MRP4 expressing HEK293 cells in presence of 0.1 to 1 uM E2-17betaG
[15] = target: T1, Multidrug resistance-associated protein 1; test: Inhibition of MRP1-mediated E2-17betaG transport in human MRP1 expressing HEK293 cells in presence of 0.16 to 5 uM E2-17betaG
MRP1 (ABCC1) = MRP1 (ABCC1) (Homo sapiens, UniProt P33527); test: as §2; assay type: ADME, cell-based; settings: probe E2-17betaG; how it was run: as §3
MRP1 (ABCC1), sequence (P33527 whole entry): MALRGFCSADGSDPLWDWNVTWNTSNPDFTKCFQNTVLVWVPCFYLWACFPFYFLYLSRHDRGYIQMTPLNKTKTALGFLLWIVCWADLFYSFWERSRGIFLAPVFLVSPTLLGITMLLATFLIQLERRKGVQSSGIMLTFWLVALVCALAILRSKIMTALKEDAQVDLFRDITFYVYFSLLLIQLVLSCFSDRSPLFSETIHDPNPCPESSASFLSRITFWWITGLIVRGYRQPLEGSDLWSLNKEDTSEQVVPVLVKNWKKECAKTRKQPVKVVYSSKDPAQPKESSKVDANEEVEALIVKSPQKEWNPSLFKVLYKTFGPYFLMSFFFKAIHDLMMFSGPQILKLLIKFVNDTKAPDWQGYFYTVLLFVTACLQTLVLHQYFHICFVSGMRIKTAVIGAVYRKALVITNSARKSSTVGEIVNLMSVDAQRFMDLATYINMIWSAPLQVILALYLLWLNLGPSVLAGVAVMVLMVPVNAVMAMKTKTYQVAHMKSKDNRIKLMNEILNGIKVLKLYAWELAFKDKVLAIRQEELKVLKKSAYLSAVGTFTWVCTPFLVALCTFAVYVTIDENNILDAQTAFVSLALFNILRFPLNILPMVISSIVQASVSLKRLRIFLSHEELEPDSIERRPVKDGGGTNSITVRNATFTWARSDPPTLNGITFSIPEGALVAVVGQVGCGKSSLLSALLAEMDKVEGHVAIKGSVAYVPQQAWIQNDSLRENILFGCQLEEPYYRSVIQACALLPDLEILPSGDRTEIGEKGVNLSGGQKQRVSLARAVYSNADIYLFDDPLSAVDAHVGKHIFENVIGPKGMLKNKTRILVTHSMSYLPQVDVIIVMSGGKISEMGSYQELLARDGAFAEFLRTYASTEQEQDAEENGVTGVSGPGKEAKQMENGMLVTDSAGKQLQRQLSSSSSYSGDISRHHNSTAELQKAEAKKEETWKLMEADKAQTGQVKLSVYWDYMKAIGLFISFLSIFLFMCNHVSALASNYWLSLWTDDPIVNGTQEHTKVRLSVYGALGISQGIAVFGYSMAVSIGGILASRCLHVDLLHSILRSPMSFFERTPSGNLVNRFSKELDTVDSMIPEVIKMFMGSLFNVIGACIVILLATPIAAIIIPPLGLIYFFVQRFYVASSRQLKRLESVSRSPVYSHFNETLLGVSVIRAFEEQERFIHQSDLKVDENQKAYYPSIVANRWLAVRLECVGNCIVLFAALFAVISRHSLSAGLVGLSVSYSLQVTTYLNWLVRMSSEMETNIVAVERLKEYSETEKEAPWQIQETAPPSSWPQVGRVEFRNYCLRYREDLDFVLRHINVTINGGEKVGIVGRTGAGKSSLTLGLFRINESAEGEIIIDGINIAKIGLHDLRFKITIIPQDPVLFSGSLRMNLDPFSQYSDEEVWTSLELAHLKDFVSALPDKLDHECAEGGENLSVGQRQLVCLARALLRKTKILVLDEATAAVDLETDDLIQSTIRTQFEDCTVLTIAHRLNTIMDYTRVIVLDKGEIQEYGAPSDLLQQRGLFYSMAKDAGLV

MRP4 (ABCC4) = target: T4, MRP4 (ABCC4) (Homo sapiens, UniProt O15439); test: as §4; assay type: ADME, cell-based; settings: probe E2-17betaG; how it was run: as §5
T4 sequence (O15439 whole entry): T2 sequence (O15439 whole entry)

T1 sequence (P33527 whole entry): as above

Compound	ED50 (Rattus norvegicus) [mg/kg]	Retention_time [4] [min]	Activity [7] [%]	Activity [8] [%]	inhibition (INH) [9]	inhibition (INH) [11]	Activity [12] [%]	inhibition (INH) [13]	inhibition (INH) [14]	other results
CCN(CC)S(=O)(=O)NC(=NC)N1CC(c2ccccc2)C(c2ccc(Cl)cc2)=N1 (configuration not stated)	0.2	4.2								inhibition (INH) [1]: Not Active; inhibition (INH) [2]: Active; Activity [3]: 543%
CN=C(NS(=O)(=O)N1CCCC1)N1CC(c2ccccc2)C(c2ccc(Cl)cc2)=N1 (configuration not stated)	0.7	3.5	543							inhibition (INH) [5]: Active; inhibition (INH) [6]: Active
CN/C(=N\S(=O)(=O)N1CCCCCC1)N1CC(c2ccccc2)C(c2ccc(Cl)cc2)=N1 (configuration not stated)	0.1	4.8		349	Not Active	Active	256	Not Active	Active	inhibition (INH) ([10]; human, hek293): Active
CNC(=NS(=O)(=O)N1CCCCCCC1)N1CC(c2ccccc2)C(c2ccc(Cl)cc2)=N1 (configuration not stated)		5.4		349	Not Active		256	Not Active		
CCN(C)S(=O)(=O)NC(=NC)N1CC(c2ccccc2)C(c2ccc(Cl)cc2)=N1 (configuration not stated)		3.8	543			Active			Active	inhibition (INH) [15]: Active; Ki [10]: 7 µM; inhibition at 5 min, 12 µM (MRP1 (ABCC1)): -34%; inhibition at 5 min, 12 µM (MRP4 (ABCC4)): -72%

From ChEMBL document CHEMBL3526013, “Cannabinoid type 1 receptor antagonists modulate transport activity of multidrug resistance-associated proteins MRP1, MRP2, MRP3, and MRP4” (Drug Metab Dispos, 2011)
